Measurements: the RNAGym collection of RNA variant scans (doi:10.1002/anie.201605470)

B1: Osa-1-4 twister ribozyme (parent)
chain: CCGCCUAACACUGCCAAUGCCGGUCCCAAGCCCGGAUAAAAGUGGAGGGGGCGG

Variants of: B1
Assay: self-cleavage, relative activity (ratio to wild type); higher = more cleavage; co-transcriptional
How it was run: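 A DNA template encoding a 54-nucleotide twister ribozyme from Oryza sativa was made so that each of the 48 positions downstream of the cleavage site carried 97 % wild-type base and 1 % of each other base. Transcription in vitro ran for 2 h at 37 °C, during which the ribozyme could cleave itself. Reverse transcription used a template-switching oligonucleotide, and the products were PCR-amplified and deep-sequenced. Each read was scored as cleaved or uncleaved by whether upstream sequence was present, and relative activity is the fraction cleaved normalised to wild type.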

Variant | self-cleavage
CCGCCUAACACUUCCAAUGCCGGUCCCAAGCCCGGAUAAAAGUGAAGGGGGCGG | 0.02
CCGCCUAACACUUCCAAUGCCGGUCCCAAUCCCGGAUAAAAGUGGAGGGGGCGG | 0.01
CCGCCUAACACUUCCAAUGCCGGUCCCAACCCCGGAUAAAAGUGGAGGGGGCGG | 0.01
CCGCCUAACACUUCCAAUGCCGGUCCCAAACCCGGAUAAAAGUGGAGGGGGCGG | 0.01
CCGCCUAACACUCCCAAGGCCGGUCCCAAGCCCGGAUAAAAGUGGAGGGGGCGG | 0.05
CCGCCUAACACUCCCAACGCCGGUCCCAAGCCCGGAUAAAAGUGGAGGGGGCGG | 0.04
CCGCCUAACACUCCCAAAGCCGGUCCCAAGCCCGGAUAAAAGUGGAGGGGGCGG | 0.03
CCGCCUAACACUCCCAAUGCCGGUCCCAAGCCCGGAUAAAAGUGGAGGGGCCGG | 0.01
CCGCCUAACACUCCCAAUGCCGGUCCCAAGCCCGGAUAAAAGUGGAGGGGUCGG | 0.02
CCGCCUAACACUCCCAAUGCCGGUCCCAAGCCCGGACAAAAGUGGAGGGGGCGG | 0.03
CCGCCUAACACUCCCAAUGCCGGUCCCAAGCCCGGAAAAAAGUGGAGGGGGCGG | 0.02
CCGCCUAACACUCCCAAUGCCGGUCCCAAGCCCGGAGAAAAGUGGAGGGGGCGG | 0.04
CCGCCUAACACUUCCAAUACCGGUCCCAAGCCCGGAUAAAAGUGGAGGGGGCGG | 0.03
CCGCCUAACACUUCCAAUUCCGGUCCCAAGCCCGGAUAAAAGUGGAGGGGGCGG | 0.04
CCGCCUAACACUUCCAAUCCCGGUCCCAAGCCCGGAUAAAAGUGGAGGGGGCGG | 0.01
CCGCCUAACACUUCCAAUGCCGGUCCCAAGCCCCGAUAAAAGUGGAGGGGGCGG | 0.03
CCGCCUAACACUUCCAAUGCCGGUCCCAAGCCCUGAUAAAAGUGGAGGGGGCGG | 0.03
CCGCCUAACACUUCCAAUGCCGGUCCCAAGCCCAGAUAAAAGUGGAGGGGGCGG | 0.02
CCGCCUAACACUCCCAAUGCCGGUCCCAAGCCCGGAUAAAAGCGGAGGGGGCGG | 0.02
CCGCCUAACACUCCCAAUGCCGGUCCCAAGCCCGGAUAAAAGGGGAGGGGGCGG | 0.03
CCGCCUAACACUCCCAAUGCCGGUCCCAAGCCCGGAUAAAAGAGGAGGGGGCGG | 0.03
CCGCCUAACACUUCCAAUGCCCGUCCCAAGCCCGGAUAAAAGUGGAGGGGGCGG | 0.01
CCGCCUAACACUUCCAAUGCCAGUCCCAAGCCCGGAUAAAAGUGGAGGGGGCGG | 0.03
CCGCCUAACACUUCCAAUGCCUGUCCCAAGCCCGGAUAAAAGUGGAGGGGGCGG | 0.02
CCGCCUAACACUCCCAAUGCCGGACCCAAGCCCGGAUAAAAGUGGAGGGGGCGG | 0.02

Variant | self-cleavage
CCGCCUAACACUCCCAAUGCCGGCCCCAAGCCCGGAUAAAAGUGGAGGGGGCGG | 0.03
CCGCCUAACACUCCCAAUGCCGGGCCCAAGCCCGGAUAAAAGUGGAGGGGGCGG | 0.01
CCGCCUAACACUCCCAAUGCCGGUCCCAAGCCCGGAUAAAAGUGGAGGGGGCCG | 0.01
CCGCCUAACACUCCCAAUGCCGGUCCCAAGCCCGGAUAAAAGUGGAGGGGGCAG | 0.02
CCGCCUAACACUCCCAAUGCCGGUCCCAAGCCCGGAUAAAAGUGGAGGGGGCUG | 0.02
CCGCCUAACACUUCCAAUGCCGGUCCCAAGCCCGAAUAAAAGUGGAGGGGGCGG | 0.03
CCGCCUAACACUUCCAAUGCCGGUCCCAAGCCCGUAUAAAAGUGGAGGGGGCGG | 0.03
CCGCCUAACACUUCCAAUGCCGGUCCCAAGCCCGCAUAAAAGUGGAGGGGGCGG | 0.03
CCGCCUAACACUUCCAAUGCCGGUCCCAAGCCCGGAUAAAAGUGGAGGGGGCGG | 0.03
CCGCCUAACACUUCCAAUGCCGGUCCCAAGCCCGGAUAAAACUGGAGGGGGCGG | 0.01
CCGCCUAACACUUCCAAUGCCGGUCCCAAGCCCGGAUAAAAAUGGAGGGGGCGG | 0.02
CCGCCUAACACUUCCAAUGCCGGUCCCAAGCCCGGAUAAAAUUGGAGGGGGCGG | 0.01
CCGCCUAACACACCCAAUGCCGGUCCCAAGCCCGGAUAAAAGUGGAGGGGGCGG | 0.03
CCGCCUAACACCCCCAAUGCCGGUCCCAAGCCCGGAUAAAAGUGGAGGGGGCGG | 0.03
CCGCCUAACACGCCCAAUGCCGGUCCCAAGCCCGGAUAAAAGUGGAGGGGGCGG | 0.56
CCGCCUAACACUCCCAAUGCCGGUCCCAAGCCCGGAUAAAAGUGGAGGGGGCGC | 0.02
CCGCCUAACACUCCCAAUGCCGGUCCCAAGCCCGGAUAAAAGUGGAGGGGGCGA | 0.03
CCGCCUAACACUCCCAAUGCCGGUCCCAAGCCCGGAUAAAAGUGGAGGGGGCGU | 0.04
CCGCCUAACACUUCCAAUGCCGGUCCCAAGCCCGGAUAAAAGUAGAGGGGGCGG | 0.03
CCGCCUAACACUUCCAAUGCCGGUCCCAAGCCCGGAUAAAAGUCGAGGGGGCGG | 0.03
CCGCCUAACACUUCCAAUGCCGGUCCCAAGCCCGGAUAAAAGUUGAGGGGGCGG | 0.04
CCGCCUAACACUUCCAAUGCCGUUCCCAAGCCCGGAUAAAAGUGGAGGGGGCGG | 0.02
CCGCCUAACACUUCCAAUGCCGCUCCCAAGCCCGGAUAAAAGUGGAGGGGGCGG | 0
CCGCCUAACACUUCCAAUGCCGAUCCCAAGCCCGGAUAAAAGUGGAGGGGGCGG | 0.02
